Experimental data taken from ChEMBL document CHEMBL5576140, “Computational Design of Pore-Forming Peptides with Potent Antimicrobial and Anticancer Activities” (J Med Chem, 2024).
Activity calls are given as the source filed them. The calls are words filed in the database; no cut-off is given here.

How the values were obtained:
[1] = Hemolytic activity against human RBC incubated for 1 hr by microplate reader analysis; assay type: toxicity, cell-based, Erythrocyte; details: red blood cells (erythrocytes)
Summary of the method: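 Human red blood cells exposed to peptides up to 50 μM; hemolysis measured, IC50 derived where reached.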

SUD4 = experiment: Anti-cancer activity against human SU-DHL-4 cells incubated for 24 hrs by WST assay; assay type: functional, cell-based; details: SU-DHL-4, 24 h
Escherichia coli [2] = experiment: Antimicrobial activity against Escherichia coli TOP10 incubated for 24 hrs by broth microdilution assay; assay type: functional
Staphylococcus carnosus = experiment: Antimicrobial activity against Staphylococcus carnosus CCM 4838T incubated for 24 hrs by broth microdilution assay; assay type: functional
Staphylococcus aureus [3] = experiment: Antimicrobial activity against Staphylococcus aureus NE163 harboring single transposon insertion mutation in aureolysin at 30 uM incubated for 18 hrs relative to control; assay type: functional
Summary of the method: (§1)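 CA-MRSA USA300 LAC derivative JE2 and single transposon insertion mutants derived from JE2, each lacking an extracellular protease gene, were exposed to peptides up to 30 μM. The read-out was percent growth inhibition. Peptides were dissolved in PBS, and tests were run in triplicate.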

Staphylococcus aureus [4] = experiment: Antimicrobial activity against Staphylococcus aureus NE1506 harboring single transposon insertion mutation in V8 protease at 30 uM incubated for 18 hrs relative to control; assay type: functional; summary of the method: as §1
Staphylococcus aureus [5] = experiment: Antimicrobial activity against Staphylococcus aureus NE1740 harboring single transposon insertion mutation in staphopain A at 30 uM incubated for 18 hrs relative to control; assay type: functional; summary of the method: as §1
Staphylococcus aureus [6] = experiment: Antimicrobial activity against Staphylococcus aureus NE934 harboring single transposon insertion mutation in staphopain B at 30 uM incubated for 18 hrs relative to control; assay type: functional; summary of the method: as §1
[7] = Toxicity against reconstructed human skin model assessed as irritation at 50 uM incubated for 1 hr followed by compound washout measured after 42 hrs by MTT assay; assay type: tissue-based, Skin of body
Summary of the method: (§2)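 Reconstructed human epidermis with stratum corneum, per OECD TG 439 skin irritation guideline. Tissues exposed 1 h to peptide at 50 μM, then 42 h post-treatment incubation. Viability read by MTT. Controls were SDS and melittin.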

[8] = Toxicity against reconstructed human skin model assessed as tissue viability at 50 uM incubated for 1 hr followed by compound washout measured after 42 hrs by MTT assay; assay type: tissue-based, Skin of body; details: read-out: Activity; summary of the method: as §2
[9] = Stability in human serum assessed as half life at 10 mg/ml by UPLC-MS analysis; assay type: ADME, cell-free
Summary of the method: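 Peptides dissolved in PBS and incubated in 25% human serum. Intact peptide remaining followed over time to at least 6 h; half-life taken as time to 50% stability.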

Acinetobacter baumannii [10] = experiment: Anti-infective activity against Acinetobacter baumannii ATCC 19606 infected in neutropenic CD-1 mouse deep thigh infection model assessed as reduction in bacterial load at 0.18 mg/kg, ip measured after 4 days; assay type: functional, organism-based; details: time 4.0 day
Summary of the method: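 Neutropenic mice infected intramuscularly in right thigh with 10⁶ cells per mL A. baumannii ATCC 19606; single intraperitoneal peptide dose at 10× MIC; bacterial load determined 4 days after treatment (euthanized day 8); n = 6 per group from three inocula; one-way ANOVA with Dunnett's test versus untreated.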

[11] = Toxicity in neutropenic CD-1 mouse deep thigh infection model infected with Acinetobacter baumannii ATCC 19606 assessed as body weight change at 0.18 mg/kg, ip measured after 4 days; assay type: organism-based; details: in vivo, 96 h, time 4 day
Summary of the method: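 Neutropenic mice infected intramuscularly in the right thigh with 10⁶ cells per mL of A. baumannii ATCC 19606. […] Body weight monitored for toxicity. Euthanasia 4 days post-infection (day 8). n = 6 per group, from three inocula.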

Enterococcus faecium = experiment: Depolarization of cytoplasmic membrane in Enterococcus faecium ATCC 700221 at MIC measured for 45 mins by DiSC3-(5) dye based assay; assay type: functional, organism-based
Summary of the method: (§3)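 Bacteria loaded with membrane-potential dye DiSC3-(5), then treated with peptide at its MIC for the respective strain; depolarization read as rise in dye fluorescence; polymyxin B and levofloxacin as reference antibiotics.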

Staphylococcus aureus [12] = experiment: Depolarization of cytoplasmic membrane in Staphylococcus aureus ATCC 12600 at MIC measured for 45 mins by DiSC3-(5) dye based assay; assay type: functional, organism-based; summary of the method: as §3
Klebsiella pneumoniae [13] = experiment: Depolarization of cytoplasmic membrane in Klebsiella pneumoniae ATCC 13883 at MIC measured for 45 mins by DiSC3-(5) dye based assay; assay type: functional, organism-based; summary of the method: as §3
Acinetobacter baumannii [14] = experiment: Depolarization of cytoplasmic membrane in Acinetobacter baumannii ATCC 19606 at MIC measured for 45 mins by DiSC3-(5) dye based assay; assay type: functional, organism-based; summary of the method: as §3
Pseudomonas aeruginosa [15] = experiment: Depolarization of cytoplasmic membrane in Pseudomonas aeruginosa PAO1 at MIC measured for 45 mins by DiSC3-(5) dye based assay; assay type: functional, organism-based; summary of the method: as §3
Escherichia coli [16] = experiment: Depolarization of cytoplasmic membrane in Escherichia coli ATCC 11775 at MIC measured for 45 mins by DiSC3-(5) dye based assay; assay type: functional, organism-based; summary of the method: as §3
Klebsiella pneumoniae [17] = experiment: Induction of outer membrane permeabilization in Klebsiella pneumoniae ATCC 13883 measured for 20 mins by NPN uptake assay; assay type: functional, organism-based
Summary of the method: (§4)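 Outer-membrane permeabilization of Gram-negative bacteria read as rise in fluorescence of the lipophilic dye NPN, which enters only when outer-membrane integrity is compromised. Peptides applied at their MIC against the respective strain; polymyxin B and levofloxacin as reference antibiotics. Triplicates.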

Acinetobacter baumannii [18] = experiment: Induction of outer membrane permeabilization in Acinetobacter baumannii ATCC 19606 measured for 20 mins by NPN uptake assay; assay type: functional, organism-based
Pseudomonas aeruginosa [19] = experiment: Induction of outer membrane permeabilization in Pseudomonas aeruginosa PAO1 measured for 20 mins by NPN uptake assay; assay type: functional, organism-based; summary of the method: as §4
Escherichia coli [20] = experiment: Induction of outer membrane permeabilization in Escherichia coli ATCC 11775 measured for 20 mins by NPN uptake assay; assay type: functional, organism-based

Compound: CC1(C)S[C@@H]2[C@H](NC(=O)[C@H](N)c3ccccc3)C(=O)N2[C@H]1C(=O)O [AMPICILLIN]
- IC50 at 1 h [1]: 900 nM

Compound: CC[C@H](C)[C@H](NC(=O)CN)C(=O)NCC(=O)N[C@@H](C)C(=O)N[C@H](C(=O)N[C@@H](CC(C)C)C(=O)N[C@@H](CCCCN)C(=O)N[C@H](C(=O)N[C@@H](CC(C)C)C(=O)N[C@H](C(=O)N[C@H](C(=O)NCC(=O)N[C@@H](CC(C)C)C(=O)N1CCC[C@H]1C(=O)N[C@@H](C)C(=O)N[C@@H](CC(C)C)C(=O)N[C@H](C(=O)N[C@@H](CO)C(=O)N[C@@H](Cc1c[nH]c2ccccc12)C(=O)N[C@H](C(=O)N[C@@H](CCCCN)C(=O)N[C@@H](CCCNC(=N)N)C(=O)N[C@@H](CCCCN)C(=O)N[C@@H](CCCNC(=N)N)C(=O)N[C@@H](CCC(N)=O)C(=O)N[C@@H](CCC(N)=O)C(N)=O)[C@@H](C)CC)[C@@H](C)CC)[C@@H](C)O)[C@@H](C)O)C(C)C)C(C)C [MELITTIN]
- IC50 (SUD4): ≤ 5000 nM

Compound: H-KKKKAKKAAKKAFQFANQADNQAQDAKQNK-NH2
- MIC (Escherichia coli [2]): > 50 µM
- MIC (Staphylococcus carnosus): > 50 µM
- inhibition at 30 µM (Staphylococcus aureus [3]): < 45%
- inhibition at 30 µM (Staphylococcus aureus [4]): < 45%
- inhibition at 30 µM (Staphylococcus aureus [5]): < 45%
- inhibition at 30 µM (Staphylococcus aureus [6]): < 45%

Compound: H-KKKKIKKIIKKIFQFINQIDNQIQDIKQNK-NH2
- MIC (Staphylococcus carnosus): > 50 µM
- inhibition at 30 µM (Staphylococcus aureus [3]): < 45%
- inhibition at 30 µM (Staphylococcus aureus [4]): < 45%
- inhibition at 30 µM (Staphylococcus aureus [5]): < 45%
- inhibition at 30 µM (Staphylococcus aureus [6]): < 45%

Compound: H-KKKKKLKKILKKLFQFINQLDNQLQDIKKKKK-OH
- IC50 at 1 h [1]: > 50000 nM
- inhibition at 30 µM (Staphylococcus aureus [3]): < 45%
- inhibition at 30 µM (Staphylococcus aureus [4]): < 45%
- inhibition at 30 µM (Staphylococcus aureus [5]): < 45%
- inhibition at 30 µM (Staphylococcus aureus [6]): < 45%
- Activity [7]: Non-Toxic
- viability at 1 h, 50 µM [8]: 100%
- half-life at 10 mg/ml [9]: > 6 h
- Activity (Acinetobacter baumannii [10]): inactive
- Activity [11]: Non-Toxic
- Activity (Enterococcus faecium): Active
- Activity (Staphylococcus aureus [12]): Active
- Activity (Klebsiella pneumoniae [13]): Active
- Activity (Acinetobacter baumannii [14]): Active
- Activity (Pseudomonas aeruginosa [15]): Active
- Activity (Escherichia coli [16]): Active
- Activity (Klebsiella pneumoniae [17]): Active
- Activity (Acinetobacter baumannii [18]): inactive
- Activity (Pseudomonas aeruginosa [19]): Active
- Activity (Escherichia coli [20]): Active
